From ChEMBL document CHEMBL2346552, “A novel metformin derivative, HL010183, inhibits proliferation and invasion of triple-negative breast cancer cells” (Bioorg Med Chem, 2013)
Where a name gives a salt, the structure may show the parent alone. Activity calls are given as the source filed them. The calls are words filed in the database; no cut-off is given here.

Key:
Hs-578T [1] = experiment: Antiinvasive activity against triple-negative human Hs578T cells at 5 mM after 17 hrs by light microscopic analysis relative to control; format: functional
Hs-578T [2] = experiment: Cytotoxicity against triple-negative human Hs578T cells assessed as growth inhibition after 24 hrs by MTT assay; format: functional, cell-based
MDA-MB-231 [3] = experiment: Cytotoxicity against triple-negative human MDA-MB-231 cells assessed as growth inhibition after 24 hrs by MTT assay; format: functional, cell-based; conditions: MDA-MB-231, 24 h
Mus musculus [4] = experiment: Toxicity in BALB/c athymic nude mouse xenografted with triple-negative human MDA-MB-231 cells assessed as body weight change at 500 mg/kg, po qd measured for 35 days relative to vehicle-treated control; format: organism-based; parameters: dose 500 mg/kg, route oral; conditions: in vivo, 840 h
Method in brief: (§1)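 MDA-MB-231 s.c. xenograft in nude mice (n = 6), dosed orally by gavage once daily for 35 days at 25–100 or 500 mg/kg. Body weights were recorded three times weekly and compared with vehicle-treated mice.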

MDA-MB-231 [5] = experiment: Induction of apoptosis in triple-negative human MDA-MB-231 cells assessed as viable cells at 10 mM after 24 hrs by annexin V-FITC/propidium iodide staining-based flow cytometric analysis relative to control; format: functional; conditions: MDA-MB-231, 24 h, read-out: Activity
Method in brief: (§2)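 MDA-MB-231 cells treated 24 h at 0.1 or 10 mM were stained with FITC-annexin V and propidium iodide and analyzed by flow cytometry. Quadrants: annexin−/PI− viable; annexin+/PI− early apoptotic; PI+ late apoptotic/necrotic.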

MDA-MB-231 [6] = experiment: Induction of apoptosis in triple-negative human MDA-MB-231 cells assessed as apoptotic cells at 10 mM after 24 hrs by annexin V-FITC/propidium iodide staining-based flow cytometric analysis relative to control; format: functional; method in brief: as §2
MDA-MB-231 [7] = experiment: Induction of apoptosis in triple-negative human MDA-MB-231 cells assessed as dead cells at 10 mM after 24 hrs by annexin V-FITC/propidium iodide staining-based flow cytometric analysis relative to control; format: functional
Method in brief: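 MDA-MB-231 cells grown in DMEM at 37 °C, 5% CO2, then exposed for 24 h to agent dissolved in distilled water. Cells were stained at 1 × 10^6 cells/ml with FITC-annexin V and/or propidium iodide for flow cytometry and read as quadrant dot plots. Lower left is viable, lower right early apoptotic, upper quadrants late apoptotic/necrotic.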

MDA-MB-231 [8] = experiment: Induction of apoptosis in triple-negative human MDA-MB-231 cells assessed as early apoptotic cells at 10 mM after 24 hrs by annexin V-FITC/propidium iodide staining-based flow cytometric analysis relative to control; format: functional; method in brief: as §2
Hs-578T [9] = experiment: Antiinvasive activity against triple-negative human Hs578T cells after 17 hrs by light microscopic analysis; format: functional, cell-based
Method in brief: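 Transwell filter invasion assay; serum-free medium with 0.1% BSA plus drug in the lower chamber, 5 × 10⁴ Hs578T cells plus drug in the upper chamber. Invaded cells on the underside of the filter counted by light microscopy at 400× after 17 h, thirteen fields per filter, each sample in triplicate. Hs578T cultured in DMEM at 37 °C, 5% CO₂.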

Hs-578T [10] = experiment: Antiinvasive activity against triple-negative human Hs578T cells assessed as downregulation of MMP9 level at 5 to 20 mM after 24 hrs by gelatin zymogram assay; format: functional, cell-based
Method in brief: (§3)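 Hs578T cells were cultured 24 h in serum-free medium containing compound at 0.05–0.2 mM or 5–20 mM. Gelatinolytic activity of the conditioned medium was resolved by gelatin zymography (MMP-2 72 kDa, MMP-9 92 kDa). Relative band intensities were quantified by densitometry.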

[11] = target: Serine/threonine-protein kinase mTOR (Homo sapiens) (UniProt P42345); experiment: Inhibition of mTOR phosphorylation in triple-negative human […] cells at 20 mM after 24 hrs by immunoblot analysis; format: cell-based
Method in brief: (§4)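 Hs578T cells exposed to compound for 24 h at 0.05–0.2 mM or 5–20 mM. Lysates were made in Triton X-100 buffer (pH 7.4, NaF, EGTA, DTT, Na3VO4, protease inhibitors) and run on 10% SDS–PAGE. Immunoblots were probed with anti-phospho AMPK or anti-phospho mTOR antibody.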

Hs-578T [12] = experiment: Antiinvasive activity against triple-negative human Hs578T cells assessed as downregulation of MMP2 level by immunoblot analysis; format: functional, cell-based
Hs-578T [13] = experiment: Antiinvasive activity against triple-negative human Hs578T cells assessed as downregulation of MMP2 level after 24 hrs by gelatin zymogram assay; format: functional, cell-based; method in brief: as §3
Hs-578T [14] = experiment: Antiinvasive activity against triple-negative human Hs578T cells at 20 mM after 17 hrs by light microscopic analysis; format: functional, cell-based
Method in brief: (§5)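 Transwell invasion with polycarbonate filters. 5 × 10^4 Hs578T cells were placed in the upper chamber with drug, and the lower chamber held serum-free medium with 0.1% BSA plus drug. After 17 h, cells invaded to the filter underside were counted by light microscopy (400×) in 13 fields per filter. Each sample was run in triplicate.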

[15] = target: 5'-AMP-activated protein kinase catalytic subunit alpha-2 (Homo sapiens) (UniProt P54646); experiment: Activation of AMPK in triple-negative human […] cells at 20 mM after 24 hrs by immunoblot analysis; format: cell-based; method in brief: as §4
Chain of 5'-AMP-activated protein kinase catalytic subunit alpha-2 (Homo sapiens) (P54646 whole entry, looked up): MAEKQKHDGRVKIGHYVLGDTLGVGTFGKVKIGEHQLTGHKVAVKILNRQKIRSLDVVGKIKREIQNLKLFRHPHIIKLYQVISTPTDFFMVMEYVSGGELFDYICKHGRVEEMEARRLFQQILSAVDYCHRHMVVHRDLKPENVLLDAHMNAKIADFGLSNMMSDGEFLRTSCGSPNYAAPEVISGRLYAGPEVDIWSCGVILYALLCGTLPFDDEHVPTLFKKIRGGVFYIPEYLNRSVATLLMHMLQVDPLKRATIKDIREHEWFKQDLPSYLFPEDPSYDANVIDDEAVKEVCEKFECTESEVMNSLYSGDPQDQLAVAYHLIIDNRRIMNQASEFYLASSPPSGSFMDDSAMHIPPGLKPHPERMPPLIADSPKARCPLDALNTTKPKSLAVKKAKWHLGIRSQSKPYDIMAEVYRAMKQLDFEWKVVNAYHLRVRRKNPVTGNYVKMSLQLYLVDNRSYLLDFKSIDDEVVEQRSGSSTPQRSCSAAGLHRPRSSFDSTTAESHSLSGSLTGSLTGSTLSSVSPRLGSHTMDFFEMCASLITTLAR

Hs-578T [16] = experiment: Antiinvasive activity against triple-negative human Hs578T cells at 10 mM after 17 hrs by light microscopic analysis; format: functional, cell-based; method in brief: as §5
MDA-MB-231 [17] = experiment: Antitumor activity against triple-negative human MDA-MB-231 cells xenografted in BALB/c athymic nude mouse assessed as tumor growth inhibition at 50 mg/kg, po qd measured for 35 days relative to vehicle-treated control; format: functional; conditions: MDA-MB-231, 840 h, read-out: TGI
Method in brief: (§6)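 MDA-MB-231 cells (5 × 10^6 in 0.1 mL serum-free medium) were injected s.c. into the right lower flank of nude mice. At tumor volumes of 100–130 mm³, mice (n = 6) received oral gavage once daily for 35 days at 25, 50, 100 or 500 mg/kg. Caliper volumes, (length × width²)/2, were taken three times weekly. Inhibition was calculated versus the vehicle group.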

[18] = target: Serine/threonine-protein kinase mTOR (Homo sapiens) (UniProt P42345); experiment: Ratio of compound activity to metformin activity for inhibition of mTOR phosphorylation in triple-negative human […] cells; format: cell-based
[19] = target: 5'-AMP-activated protein kinase catalytic subunit alpha-2 (Homo sapiens) (UniProt P54646); experiment: Activation of AMPK in triple-negative human […] cells at 0.2 mM after 24 hrs by immunoblot analysis; format: cell-based; method in brief: as §4
Hs-578T [20] = experiment: Ratio of metformin IC50 to compound IC50 for triple-negative human Hs578T cells; format: functional
Method in brief: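 Hs578T cells were exposed to compounds for 24 h and viability was read by MTT (4 h, formazan dissolved in DMSO, OD 540 nm), in triplicate. The ratio uses IC50 values from this assay.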

MDA-MB-231 [21] = experiment: Induction of apoptosis in triple-negative human MDA-MB-231 cells assessed as early apoptotic cells at 0.1 mM after 24 hrs by annexin V-FITC/propidium iodide staining-based flow cytometric analysis relative to control; format: functional; method in brief: as §2
Hs-578T [22] = experiment: Antiinvasive activity against triple-negative human Hs578T cells at 0.2 mM after 17 hrs by light microscopic analysis relative to control; format: functional; method in brief: as §5
MDA-MB-231 [23] = experiment: Ratio of compound activity to metformin activity for tumor growth inhibition of triple-negative human MDA-MB-231 cells xenografted in BALB/c athymic nude mouse; format: functional
Mus musculus [24] = experiment: Toxicity in BALB/c athymic nude mouse xenografted with triple-negative human MDA-MB-231 cells assessed as body weight change at 25 to 100 mg/kg, po qd measured for 35 days relative to vehicle-treated control; format: organism-based; parameters: dose 25-100 mg/kg, route oral; conditions: in vivo, 840 h; method in brief: as §1
MDA-MB-231 [25] = experiment: Induction of apoptosis in triple-negative human MDA-MB-231 cells assessed as viable cells at 0.1 mM after 24 hrs by annexin V-FITC/propidium iodide staining-based flow cytometric analysis relative to control; format: functional; conditions: MDA-MB-231, 24 h, read-out: Activity; method in brief: as §2
MDA-MB-231 [26] = experiment: Induction of apoptosis in triple-negative human MDA-MB-231 cells assessed as apoptotic cells at 0.1 mM after 24 hrs by annexin V-FITC/propidium iodide staining-based flow cytometric analysis relative to control; format: functional; method in brief: as §2
MDA-MB-231 [27] = experiment: Antitumor activity against triple-negative human MDA-MB-231 cells xenografted in BALB/c athymic nude mouse assessed as tumor growth inhibition at 25 mg/kg, po qd measured for 35 days relative to vehicle-treated control; format: functional; conditions: MDA-MB-231, 840 h, read-out: TGI; method in brief: as §6
MDA-MB-231 [28] = experiment: Induction of apoptosis in triple-negative human MDA-MB-231 cells assessed as dead cells at 0.1 mM after 24 hrs by annexin V-FITC/propidium iodide staining-based flow cytometric analysis relative to control; format: functional
Method in brief: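 MDA-MB-231 cells grown in DMEM at 37 °C, 5% CO2, then exposed for 24 h to agent dissolved in DMSO. Cells were stained at 1 × 10^6 cells/ml with FITC-annexin V and/or propidium iodide and analysed by flow cytometry as quadrant dot plots. Lower left is viable, lower right early apoptotic, upper right/left late apoptotic/necrotic (membrane integrity lost).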

[29] = target: Serine/threonine-protein kinase mTOR (Homo sapiens) (UniProt P42345); experiment: Inhibition of mTOR phosphorylation in triple-negative human […] cells at 0.2 mM after 24 hrs by immunoblot analysis; format: cell-based; method in brief: as §4
Hs-578T [30] = experiment: Ratio of compound activity to metformin activity for inhibition of triple-negative human Hs578T cells invasiveness; format: functional
Hs-578T [31] = experiment: Antiinvasive activity against triple-negative human Hs578T cells assessed as downregulation of MMP9 level at 0.05 to 0.2 mM after 24 hrs by gelatin zymogram assay; format: functional, cell-based; method in brief: as §3
MDA-MB-231 [32] = experiment: Antitumor activity against triple-negative human MDA-MB-231 cells xenografted in BALB/c athymic nude mouse assessed as tumor growth inhibition at 100 mg/kg, po qd measured for 35 days relative to vehicle-treated control; format: functional; conditions: MDA-MB-231, 840 h, read-out: TGI; method in brief: as §6
[33] = target: 5'-AMP-activated protein kinase catalytic subunit alpha-2 (Homo sapiens) (UniProt P54646); experiment: Ratio of compound activity to metformin activity for activation of AMPK in triple-negative human […] cells; format: cell-based

## CN(C)C(=N)NC(=N)N.NCCCC(=O)O [listing 1 of 2 here]
Hs-578T [1]
  inhibition at 5000 µM: 43.6%
Hs-578T [2]
  IC50: 9.1 mM
MDA-MB-231 [3]
  IC50: 41.5 mM

## CN(C)C(=N)NC(=N)N.Cl [METFORMIN HYDROCHLORIDE]
Mus musculus [4]
  Activity: Non-toxic
MDA-MB-231 [5]
  viability at 10000 µM: 82.4%
MDA-MB-231 [6]
  Activity: 15.3%
MDA-MB-231 [7]
  Activity: 0.5%
Hs-578T [2]
  IC50: 26.8 mM
MDA-MB-231 [8]
  Activity: 1.8%
MDA-MB-231 [3]
  IC50: 58.4 mM

## CN(C)C(=N)NC(=N)N.NCCCC(=O)O [listing 2 of 2 here]
Hs-578T [9]
  Activity: Dose-dependent effect

## CC(C)C[C@H](CN)CC(=O)O.CN(C)C(=N)NC(=N)N [METFORMIN PREGABALIN SALT]
Hs-578T [1]
  inhibition at 5000 µM: 64.6%
Hs-578T [2]
  IC50: 7.2 mM
MDA-MB-231 [3]
  IC50: 17.7 mM

## CN(C)C(=N)NC(=N)N
Hs-578T [10]
  Activity: inactive
[11]
  inhibition: Active
Hs-578T [12]
  Activity: Dose-dependent effect
Hs-578T [13]
  Activity: Dose-dependent effect
Hs-578T [14]
  inhibition: Active
[15]
  Activity: Active
Hs-578T [16]
  inhibition: inactive

## CCCc1ccccc1Nc1nc(N)nc(N(C)C)n1.Cl
MDA-MB-231 [17]
  inhibition in vivo at 50 mg/kg: 17.4%
[18]
  Ratio: 100
[19]
  Activity: Active
Hs-578T [20]
  Ratio IC50: 100
MDA-MB-231 [21]
  Activity: 3.1%
Hs-578T [22]
  inhibition at 200 µM: 36.6%
MDA-MB-231 [23]
  Ratio: 5
Mus musculus [24]
  Activity: Non-toxic
MDA-MB-231 [25]
  viability at 100 µM: 78.4%
MDA-MB-231 [26]
  Activity: 17%
MDA-MB-231 [27]
  inhibition in vivo at 25 mg/kg: 6.2%
MDA-MB-231 [28]
  Activity: 1.6%
Hs-578T [12]
  Activity: Dose-dependent effect
[29]
  inhibition: Active
Hs-578T [30]
  Ratio: 100
Hs-578T [13]
  Activity: Dose-dependent effect
Hs-578T [31]
  Activity: inactive
MDA-MB-231 [32]
  inhibition in vivo at 100 mg/kg: 27.9%
[33]
  Ratio: 100
Hs-578T [2]
  IC50: 0.28 mM
MDA-MB-231 [3]
  IC50: 0.28 mM

## N=C(N)NC(=N)NCCc1ccccc1 [PHENFORMIN ACETIC ACID SALT]
Hs-578T [2]
  IC50: 0.9 mM
MDA-MB-231 [3]
  IC50: 1.68 mM

## CN(C)C(=N)NC(=N)N.NCC1(CC(=O)O)CCCCC1 [METFORMIN GABAPENTIN SALT]
Hs-578T [1]
  inhibition at 5000 µM: 73.6%
Hs-578T [2]
  IC50: 4 mM
MDA-MB-231 [3]
  IC50: 16.1 mM
